For experiment [1], the target named is Serine/threonine-protein kinase B-raf (Homo sapiens, UniProt P15056). The experiment can be described thus: Inhibition of human wild type BRAF using myelin basic protein as substrate in presence of [gamma-33P]ATP incubated for 40 mins by scintillation counting method. The gist of the method:
(§1)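 Radiometric kinase assay run at Reaction Biology. Kinase (5−10 mU) in 25 mM Tris pH 7.5, 0.02 mM EGTA, 10 mM magnesium acetate with 0.66 mg/mL myelin basic protein and [γ-33P]ATP at 1 μM ATP. Reaction started with Mg-ATP and run 40 min at room temperature, then stopped with 3% phosphoric acid. Spotted on P30 filtermat, washed, scintillation counted.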

For experiment [2], the target named is Serine/threonine-protein kinase B-raf (Homo sapiens, UniProt P15056, V600E). The experiment can be described thus: Inhibition of human BRAF V600E mutant using myelin basic protein as substrate in presence of [gamma-33P]ATP incubated for 40 mins by scintillation counting method. The procedure, abridged:
as §1

For experiment [3], the target named is RAF proto-oncogene serine/threonine-protein kinase (Homo sapiens, UniProt P04049). The experiment can be described thus: Inhibition of human wild type CRAF using myelin basic protein as substrate in presence of [gamma-33P]ATP incubated for 40 mins by scintillation counting method.
Sequence of RAF proto-oncogene serine/threonine-protein kinase (P04049 whole entry): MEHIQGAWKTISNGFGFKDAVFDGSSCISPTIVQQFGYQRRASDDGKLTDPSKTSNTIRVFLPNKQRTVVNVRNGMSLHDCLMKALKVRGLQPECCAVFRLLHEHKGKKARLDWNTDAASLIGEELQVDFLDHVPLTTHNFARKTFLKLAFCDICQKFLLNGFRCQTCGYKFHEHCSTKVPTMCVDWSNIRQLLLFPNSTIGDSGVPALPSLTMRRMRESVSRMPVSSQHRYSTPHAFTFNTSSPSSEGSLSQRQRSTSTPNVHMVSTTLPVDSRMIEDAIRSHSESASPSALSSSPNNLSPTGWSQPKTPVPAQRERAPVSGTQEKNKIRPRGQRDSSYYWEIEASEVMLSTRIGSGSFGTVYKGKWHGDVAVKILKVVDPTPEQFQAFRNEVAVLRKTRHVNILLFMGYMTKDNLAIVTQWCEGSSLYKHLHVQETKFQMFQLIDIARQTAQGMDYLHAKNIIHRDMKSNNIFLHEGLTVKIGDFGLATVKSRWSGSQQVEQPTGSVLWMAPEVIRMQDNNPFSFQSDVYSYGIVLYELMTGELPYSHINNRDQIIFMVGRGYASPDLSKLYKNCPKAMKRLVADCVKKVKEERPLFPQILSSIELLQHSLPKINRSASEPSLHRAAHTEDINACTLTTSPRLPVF
For experiment [4], the system named is Panel melanoma (Carcinoma cell lines). The experiment in a line: cells. The note with it: Homo sapiens, 48 h, read-out: INH.

The values below come from ChEMBL document CHEMBL5046217, “Discovery of New Imidazo[2,1-b]thiazole Derivatives as Potent Pan-RAF Inhibitors with Promising In Vitro and In Vivo Anti-melanoma Activity” (J Med Chem, 2021).

What is called IC50 is the concentration needed to halve the response being measured.

Where only a bound is given, the exact number is not on record here.

Sequence of Serine/threonine-protein kinase B-raf (Homo sapiens, UniProt P15056, V600E) (P15056 2-766 V600E limits assumed): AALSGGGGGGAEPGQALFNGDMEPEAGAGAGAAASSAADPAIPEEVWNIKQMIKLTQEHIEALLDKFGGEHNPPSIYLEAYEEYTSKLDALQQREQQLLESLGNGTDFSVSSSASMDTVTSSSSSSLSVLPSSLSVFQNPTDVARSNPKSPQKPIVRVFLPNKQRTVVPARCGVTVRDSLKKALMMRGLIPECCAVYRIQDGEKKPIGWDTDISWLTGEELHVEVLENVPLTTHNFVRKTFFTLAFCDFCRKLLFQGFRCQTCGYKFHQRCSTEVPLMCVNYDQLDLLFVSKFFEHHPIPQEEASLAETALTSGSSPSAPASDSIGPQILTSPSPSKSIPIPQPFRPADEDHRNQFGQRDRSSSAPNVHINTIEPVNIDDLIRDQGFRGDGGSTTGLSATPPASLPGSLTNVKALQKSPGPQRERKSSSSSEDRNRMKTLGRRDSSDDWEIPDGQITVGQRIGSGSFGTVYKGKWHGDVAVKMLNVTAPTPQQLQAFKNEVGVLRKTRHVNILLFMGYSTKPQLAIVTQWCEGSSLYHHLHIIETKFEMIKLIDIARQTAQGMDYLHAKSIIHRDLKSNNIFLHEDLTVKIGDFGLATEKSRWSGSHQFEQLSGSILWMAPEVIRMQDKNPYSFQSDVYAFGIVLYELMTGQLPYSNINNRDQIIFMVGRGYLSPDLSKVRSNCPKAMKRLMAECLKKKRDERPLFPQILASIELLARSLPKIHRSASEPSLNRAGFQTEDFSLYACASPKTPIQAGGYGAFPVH
Sequence of Serine/threonine-protein kinase B-raf (Homo sapiens, UniProt P15056) (P15056 whole entry): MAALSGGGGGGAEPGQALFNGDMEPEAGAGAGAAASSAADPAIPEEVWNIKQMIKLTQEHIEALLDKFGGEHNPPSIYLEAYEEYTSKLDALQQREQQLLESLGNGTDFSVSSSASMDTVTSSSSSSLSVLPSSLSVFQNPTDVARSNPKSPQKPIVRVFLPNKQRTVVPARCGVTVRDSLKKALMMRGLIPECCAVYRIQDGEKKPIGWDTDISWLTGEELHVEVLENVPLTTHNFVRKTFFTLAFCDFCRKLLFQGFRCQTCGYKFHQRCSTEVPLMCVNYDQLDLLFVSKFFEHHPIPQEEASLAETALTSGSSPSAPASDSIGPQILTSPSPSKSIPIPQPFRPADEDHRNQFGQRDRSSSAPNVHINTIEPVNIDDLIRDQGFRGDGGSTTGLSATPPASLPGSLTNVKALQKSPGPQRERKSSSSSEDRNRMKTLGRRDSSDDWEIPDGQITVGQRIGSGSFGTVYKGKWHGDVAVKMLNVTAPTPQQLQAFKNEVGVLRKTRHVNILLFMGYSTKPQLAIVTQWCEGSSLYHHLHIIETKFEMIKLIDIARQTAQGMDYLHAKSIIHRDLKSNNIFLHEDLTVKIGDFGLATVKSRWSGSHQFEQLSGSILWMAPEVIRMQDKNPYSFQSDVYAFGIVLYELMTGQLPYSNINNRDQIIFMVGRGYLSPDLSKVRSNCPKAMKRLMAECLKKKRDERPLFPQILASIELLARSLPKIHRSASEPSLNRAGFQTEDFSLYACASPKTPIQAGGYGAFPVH

Consider `COc1cccc(-c2nc3sccn3c2-c2ccnc(NCCCNS(=O)(=O)c3ccccc3)n2)c1`, for which the IC50 in experiment [1] was 721 nM; in experiment [2] it was 109 nM; in experiment [3], 129 nM.

For `Cc1ccc(S(=O)(=O)NCCCNc2nccc(-c3c(-c4cccc(O)c4)nc4sccn34)n2)cc1`, the IC50 in experiment [1] was determined as 18 nM; in experiment [2] it was 9 nM; in experiment [3], 13 nM.

With `COc1cccc(-c2nc3sccn3c2-c2ccnc(NCCN3CCCN(C)S3(=O)=O)n2)c1`, the IC50 in experiment [1] is 8.26 nM; in experiment [2], 2.62 nM; in experiment [3] it was 2.33 nM.

`COc1cccc(-c2nc3sccn3c2-c2ccnc(NCCNS(=O)(=O)c3ccc(C)cc3)n2)c1`: the IC50 was 987 nM in experiment [1], 177 nM in experiment [2] and 163 nM in experiment [3].

As for `Cc1ccc(S(=O)(=O)NCCNc2nccc(-c3c(-c4ccccc4)nc4sccn34)n2)cc1`, the IC50 in experiment [1] came to 623 nM; in experiment [2] it was 89.3 nM; in experiment [3], 251 nM.

Take `O=S(=O)(NCCCNc1nccc(-c2c(-c3cccc(O)c3)nc3sccn23)n1)c1ccccc1`: the IC50 is 29 nM in experiment [1], 20 nM in experiment [2] and 23 nM in experiment [3].

Regarding `COc1ccc(S(=O)(=O)NCCNc2nccc(-c3c(-c4cccc(OC)c4)nc4sccn34)n2)cc1`, the results for the IC50 in experiment [1], in experiment [2] and in experiment [3] were 745 nM, 160 nM and 151 nM, respectively.

`COc1cccc(-c2nc3sccn3c2-c2ccnc(NCCN3CCNS3(=O)=O)n2)c1`: the IC50 worked out at 20.3 nM in experiment [1], 10.5 nM in experiment [2] and 5.61 nM in experiment [3].

`COc1cccc(-c2nc3sccn3c2-c2ccnc(NCCN3CCCNS3(=O)=O)n2)c1`: the figures for the IC50 in experiment [1], in experiment [2] and in experiment [3] were 18.1 nM, 9.96 nM and 7.22 nM, respectively.

As to `O=S(=O)(NCCNc1nccc(-c2c(-c3cccc(O)c3)nc3sccn23)n1)c1ccccc1`, the IC50 in experiment [1] was determined as 35 nM; in experiment [2] it was 19 nM; in experiment [3], 21 nM.

As for `COc1cccc(-c2nc3sccn3c2-c2ccnc(NCCCNS(=O)(=O)c3ccc(F)cc3)n2)c1`, in experiment [4], the inhibition at 10 µM came out at 101%. The IC50 came to 430 nM in experiment [1], 90.3 nM in experiment [2] and 95.2 nM in experiment [3].

In the case of `O=S(=O)(NCCNc1nccc(-c2c(-c3ccccc3)nc3sccn23)n1)c1ccc(O)cc1`, the IC50 in experiment [1] turned out to be 97 nM; in experiment [2], 65 nM; in experiment [3], 75 nM.

Consider `COc1cccc(-c2nc3sccn3c2-c2ccnc(NCCN3CCN(Cc4ccccc4)S3(=O)=O)n2)c1`, for which the IC50 in experiment [1] amounted to 17.3 nM; in experiment [2], 8.36 nM; in experiment [3], 4.32 nM.

As to `O=S(=O)(NCCNc1nccc(-c2c(-c3ccc(O)cc3)nc3sccn23)n1)c1ccc(O)cc1`, the results for the IC50 in experiment [1], in experiment [2] and in experiment [3] were 9710 nM, 25100 nM and 19400 nM, respectively.

Consider `COc1cccc(-c2nc3sccn3c2-c2ccnc(NCCNS(=O)(=O)c3ccc(F)cc3)n2)c1`, for which the IC50 was 522 nM in experiment [1], 115 nM in experiment [2] and 100 nM in experiment [3].

For the compound `COc1ccc(-c2nc3sccn3c2-c2ccnc(NCCNS(=O)(=O)c3ccc(OC)cc3)n2)cc1`, the IC50 in experiment [1] turned out to be 9890 nM; in experiment [2] it was 26300 nM; in experiment [3], 24300 nM.

As to `COc1cccc(-c2nc3sccn3c2-c2ccnc(NCCN3CCCN(C(=O)OC(C)(C)C)S3(=O)=O)n2)c1`, the IC50 is 23.3 nM in experiment [1], 12.6 nM in experiment [2] and 11.2 nM in experiment [3].

With `COc1cccc(-c2nc3sccn3c2-c2ccnc(NCCNS(=O)(=O)c3ccccc3)n2)c1`, the values for the IC50 in experiment [1], in experiment [2] and in experiment [3] were 941 nM, 120 nM and 220 nM, respectively.

For the compound `O=S1(=O)N(CCNc2nccc(-c3c(-c4cccc(O)c4)nc4sccn34)n2)CCN1Cc1ccccc1`, the IC50 came to 15.5 nM in experiment [1], 7.25 nM in experiment [2] and 3.91 nM in experiment [3].

`COc1cccc(-c2nc3sccn3c2-c2ccnc(NCCCNS(=O)(=O)c3ccc4ccccc4c3)n2)c1`: the figures for the IC50 in experiment [1], in experiment [2] and in experiment [3] were 842 nM, 165 nM and 172 nM, respectively.

In the case of `COc1cccc(-c2nc3sccn3c2-c2ccnc(NCCCNS(=O)(=O)c3ccc(C)cc3)n2)c1`, the IC50 in experiment [1] is 894 nM; in experiment [2] it was 168 nM; in experiment [3] it was 209 nM.

In the case of `O=S1(=O)NCCN1CCNc1nccc(-c2c(-c3cccc(O)c3)nc3sccn23)n1`, the results for the IC50 in experiment [1], in experiment [2] and in experiment [3] were 7.25 nM, 4.56 nM and 6.32 nM, respectively.

As for `Cc1ccc(S(=O)(=O)NCCCNc2nccc(-c3c(-c4ccccc4)nc4sccn34)n2)cc1`, the IC50 in experiment [1] is 521 nM; in experiment [2], 85.3 nM; in experiment [3], 201 nM.

Consider `Cc1ccc(S(=O)(=O)NCCNc2nccc(-c3c(-c4cccc(O)c4)nc4sccn34)n2)cc1`, for which the IC50 in experiment [1] was 64 nM; in experiment [2], 55 nM; in experiment [3] it was 62 nM.

`COc1cccc(-c2nc3sccn3c2-c2ccnc(NCCN3CC(C)(C)NS3(=O)=O)n2)c1`: the IC50 in experiment [1] was 13.7 nM; in experiment [2], 8.65 nM; in experiment [3] it was 5.63 nM.

`O=S(=O)(NCCCNc1nccc(-c2c(-c3ccccc3)nc3sccn23)n1)c1ccc(F)cc1`: the inhibition at 10 µM in experiment [4] turned out to be 59.7%. The half-inhibitory concentration (IC50) in experiment [1] is 276 nM; in experiment [2], 57.7 nM; in experiment [3], 87.8 nM.

With `COc1ccc(-c2nc3sccn3c2-c2ccnc(NCCNS(=O)(=O)c3ccc(F)cc3)n2)cc1`, the IC50 in experiment [1] stood at 9210 nM; in experiment [2], 13200 nM; in experiment [3], 32200 nM.

Turning to `COc1ccc(S(=O)(=O)NCCCNc2nccc(-c3c(-c4ccccc4)nc4sccn34)n2)cc1`, the IC50 in experiment [1] was determined as 299 nM; in experiment [2], 66.1 nM; in experiment [3], 98.3 nM.

For `COc1cccc(-c2nc3sccn3c2-c2ccnc(NCCN3CCN(C)S3(=O)=O)n2)c1`, the results for the IC50 in experiment [1], in experiment [2] and in experiment [3] were 6.12 nM, 1.51 nM and 2.52 nM, respectively.

Turning to `COc1cccc(-c2nc3sccn3c2-c2ccnc(NCCNS(=O)(=O)c3cccc(F)c3)n2)c1`, the IC50 came out at 561 nM in experiment [1], 112 nM in experiment [2] and 106 nM in experiment [3].

As to `O=S(=O)(NCCNc1nccc(-c2c(-c3ccccc3)nc3sccn23)n1)c1ccc(F)cc1`, the IC50 in experiment [1] turned out to be 375 nM; in experiment [2] it was 69.1 nM; in experiment [3], 112 nM.

Turning to `COc1ccc(S(=O)(=O)NCCCNc2nccc(-c3c(-c4cccc(OC)c4)nc4sccn34)n2)cc1`, the figures for the IC50 in experiment [1], in experiment [2] and in experiment [3] were 589 nM, 156 nM and 164 nM, respectively.

On to `Cc1ccc(S(=O)(=O)NCCNc2nccc(-c3c(-c4ccc(O)cc4)nc4sccn34)n2)cc1`, for which the IC50 was 11300 nM in experiment [1], 21300 nM in experiment [2] and 16500 nM in experiment [3].

Consider `O=S1(=O)NCCCN1CCNc1nccc(-c2c(-c3cccc(O)c3)nc3sccn23)n1`, for which the IC50 in experiment [1] worked out at 9.56 nM; in experiment [2], 5.21 nM; in experiment [3], 7.21 nM.

`CC(C)(C)OC(=O)N1CCCN(CCNc2nccc(-c3c(-c4cccc(O)c4)nc4sccn34)n2)S1(=O)=O`: the IC50 was found to be 11.2 nM in experiment [1], 9.57 nM in experiment [2] and 9.98 nM in experiment [3].

In the case of `COc1ccc(-c2nc3sccn3c2-c2ccnc(NCCNS(=O)(=O)c3cccc4ccccc34)n2)cc1`, the IC50 was 20800 nM in experiment [1], greater than 35000 nM in experiment [2] and 28900 nM in experiment [3].
